Assay results published in ChEMBL document CHEMBL1125545, “4-Methyl-3-(arylsulfonyl)furoxans: a new class of potent inhibitors of platelet aggregation” (J Med Chem, 1992).

Organism: Homo sapiens
Test: Inhibition of arachidonic acid (AA) induced human platelet aggregation.
Assay type: functional
Procedure, shortened: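 Human PRP (pH 7.6; 200g, 15 min at room temperature) with platelet counts matched. Compound in DMSO-ethanol given 5 min before 1 mM arachidonic acid, with a solvent control. Aggregation followed by Born light-transmission aggregometry, IC50 derived from the aggregation traces. At least four repeats, each with platelets from a different donor.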

SODIUM NITROPRUSSIDE
IC50: 1000 nM
